In brackets after ≈: the same amount, converted by molar mass. Activity calls are given as the source filed them. The rule behind the calls is not given here.
Columns and labels:
[1] = Clearance in Sprague-Dawley rat at 2.5 mg/kg, iv and 3 mg/kg, po; format: ADME, organism-based; settings: in vivo
How it was run: (§1)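 Male animals, n = 3 per species, given single iv and oral doses. Values are mean and range. Blood clearance is also expressed as % of liver blood flow, taken as (mL/min)/kg: rat 85, dog 31, minipig 30, cynomolgus monkey 44.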

[2] = target: Glutamate receptor 2 (Rattus norvegicus) (UniProt P19491); assay: Allosteric modulation of GluA2 receptor flip isoform in rat hippocampal neuron at 10 uM by whole cell patch-clamp electrophysiology; format: tissue-based; settings: Hippocampus
How it was run: (§2)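 Rat cultured hippocampal neurons; 30 μM AMPA applied for 2 s, with compound co-applied at 10 nM or 10 μM. Read-out is the increase in charge transfer, taken as the area under the current curve.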

[3] = tested on: Brain; assay: Drug level in Lister Hooded rat assessed per gram of tissue at 0.3 mg/kg, ip; format: ADME, organism-based; design: dose 0.3 mg/kg, route intraperitoneal; settings: in vivo
How it was run: (§3)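 Male Lister Hooded rats (n = 9-12/group) tested for reversal of a 24 h delay-induced deficit in novel object recognition. Significant doses flagged. Brain concentrations measured in the study animals at the end of the test.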

[4] = Cmax in rat at 3 mg/kg, po; format: ADME, organism-based; design: dose 3 mg/kg, route oral; settings: in vivo
[5] = Half life in cynomolgus monkey at 0.25 mg/kg, iv; format: ADME, organism-based, Macaca fascicularis; design: dose 0.25 mg/kg, route intravenous; settings: in vivo; how it was run: as §1
[6] = target: Glutamate receptor 2 (Homo sapiens, UniProt P42262); assay: Allosteric modulation of human recombinant GluA2 receptor flip isoform expressed in HEK293 cells at 10 uM by whole cell patch-clamp electrophysiology; format: cell-based
How it was run: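 Perforated-patch (amphotericin B) voltage clamp of HEK293 cells stably expressing human GluA2 flip (unedited) homotetramers, held at -60 mV. Extracellular solution in mM: 140 NaCl, 2 KCl, 1 MgCl2, 2 CaCl2, 12 HEPES, 10 D-glucose, pH 7.35. Currents evoked by 1 mM glutamate; compound at 100 nM or 10 μM. Read-out is percent increase in charge transfer (area under curve).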

[7] = Clearance in Swiss Beagle dog at 0.25 mg/kg, iv and 0.5 mg/kg, po; format: ADME, organism-based, Canis lupus familiaris; settings: in vivo; how it was run: as §1
[8] = in vivo; settings: Sprague-Dawley, rat, po, 3 mg/kg
[9] = tested on: Rattus norvegicus; assay: Cognitive enhancing effect in Lister Hooded rat assessed as reversal of 24 hrs delay-induced cognitive deficit at 0.1 mg/kg, ip by novel object recognition test
[10] = AUC ( 0 to t) in rat at 3 mg/kg, po; format: ADME, organism-based, Plasma; design: dose 3 mg/kg, route oral; settings: plasma
[11] = Half life in Swiss Beagle dog at 0.25 mg/kg, iv; format: ADME, organism-based, Canis lupus familiaris; design: dose 0.25 mg/kg, route intravenous; settings: in vivo; how it was run: as §1
[12] = tested on: Sus scrofa; assay: Hepatic blood flow in Gottingen minipig at 0.5 mg/kg, iv and 1 mg/kg, po; format: ADME, organism-based, Liver; settings: pig, in vivo; how it was run: as §1
[13] = Kinetic solubility of the compound in phosphate buffered saline of pH 7.4; format: physicochemical
How it was run: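 Kinetic solubility: 10 mM DMSO stock, 5 μL diluted to 100 μL with pH 7.4 phosphate-buffered saline, equilibrated 1 h at room temperature, filtered, filtrate quantified by calibrated flow-injection chemiluminescent nitrogen detection.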

[14] = tested on: Rattus norvegicus; assay: Cognitive enhancing effect in Lister Hooded rat assessed as reversal of 24 hrs delay-induced cognitive deficit at 0.3 mg/kg, ip by novel object recognition test
[15] = Volume of distribution at steady state in Swiss Beagle dog at 0.25 mg/kg, iv and 0.5 mg/kg, po; format: ADME, organism-based, Canis lupus familiaris; settings: in vivo, read-out: Vdss
How it was run: (§4)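 Male animals, n = 3 per species, given single iv and oral doses: Sprague-Dawley rat 2.5 iv / 3 po mg/kg; beagle dog 0.25 / 0.5; Göttingen minipig 0.5 / 1; cynomolgus monkey 0.25 / 1. Blood sampled; Vss from iv; bioavailability and Vss as mean [range]; Tmax as median [range].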

[16] = tested on: Cynomolgus monkey; assay: Hepatic blood flow in cynomolgus monkey at 0.25 mg/kg, iv and 1 mg/kg, po; format: ADME, organism-based, Macaca fascicularis, Liver; settings: in vivo; how it was run: as §1
[17] = target: Voltage-gated inwardly rectifying potassium channel KCNH2 (Homo sapiens, UniProt Q12809); assay: Inhibition of human ERG at 10 uM
How it was run: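 hERG tail current recorded from stably transfected cells, compound at a nominal 10 μM (stated as 3.6 μg/mL).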

[18] = Tmax in Sprague-Dawley rat at 3 mg/kg, po; format: ADME, organism-based; design: dose 3 mg/kg, route oral; settings: in vivo; how it was run: as §4
[19] = tested on: Brain; assay: Drug level in Lister Hooded rat assessed per gram of tissue at 3 mg/kg, ip; format: ADME, organism-based; design: dose 3 mg/kg, route intraperitoneal; settings: in vivo; how it was run: as §3
[20] = tested on: Rattus norvegicus; assay: Cognitive enhancing effect in Wistar rat assessed as reversal of scopolamine-induced amnesic deficit at 10 to 30 mg/kg, ip by passive avoidance test
[21] = in vivo; settings: rat, brain and blood, po, 3 mg/kg
[22] = tested on: Canis familiaris; assay: Hepatic blood flow in Swiss Beagle dog at 0.25 mg/kg, iv and 0.5 mg/kg, po; format: ADME, organism-based, Canis lupus familiaris, Liver; settings: in vivo; how it was run: as §1
[23] = Clearance in rat at 3 mg/kg, po; format: ADME, organism-based; design: dose 3 mg/kg, route oral; settings: in vivo
How it was run: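 Rats dosed orally at 3 mg/kg; blood sampled via the hepatic portal vein and heart. Estimated clearance derived from in vivo hepatic extraction, taking rat liver blood flow as 85 (mL/min)/kg.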

[24] = target: Cytochrome P450 2D6 (Homo sapiens, UniProt P10635); assay: Inhibition of human CYP2D6 by fluorescence assay; format: ADME
How it was run: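 Recombinant human CYP bactosomes (0.1 mg/mL) in 50 mM potassium phosphate pH 7.4, preincubated 10 min at 37 °C with test compound (0.1-10 μM, 7 concentrations) and fluorogenic substrate. Substrates: ethoxyresorufin 0.5 μM (1A2), FCA 50 μM (2C9), BMC 10 μM (2C19), MMC 10 μM (2D6), DEF 1 μM or 7-BQ 25 μM (3A4). Reaction started with NADPH regenerating system; metabolite formation read over 10 min. IC50 from percent of control rate; miconazole control; triplicate.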

[25] = Intrinsic clearance in cryopreserved rhesus monkey hepatocytes assessed per gram of tissue; format: ADME, Macaca mulatta, Liver, Hepatocyte
[26] = target: Glutamate receptor 2 (Rattus norvegicus) (UniProt P19491); assay: Allosteric modulation of GluA2 receptor flip isoform in rat hippocampal neuron at 10 nM by whole cell patch-clamp electrophysiology; settings: Hippocampus; how it was run: as §2

Chain of Glutamate receptor 2 (Rattus norvegicus) (P19491 whole entry, canonical isoform): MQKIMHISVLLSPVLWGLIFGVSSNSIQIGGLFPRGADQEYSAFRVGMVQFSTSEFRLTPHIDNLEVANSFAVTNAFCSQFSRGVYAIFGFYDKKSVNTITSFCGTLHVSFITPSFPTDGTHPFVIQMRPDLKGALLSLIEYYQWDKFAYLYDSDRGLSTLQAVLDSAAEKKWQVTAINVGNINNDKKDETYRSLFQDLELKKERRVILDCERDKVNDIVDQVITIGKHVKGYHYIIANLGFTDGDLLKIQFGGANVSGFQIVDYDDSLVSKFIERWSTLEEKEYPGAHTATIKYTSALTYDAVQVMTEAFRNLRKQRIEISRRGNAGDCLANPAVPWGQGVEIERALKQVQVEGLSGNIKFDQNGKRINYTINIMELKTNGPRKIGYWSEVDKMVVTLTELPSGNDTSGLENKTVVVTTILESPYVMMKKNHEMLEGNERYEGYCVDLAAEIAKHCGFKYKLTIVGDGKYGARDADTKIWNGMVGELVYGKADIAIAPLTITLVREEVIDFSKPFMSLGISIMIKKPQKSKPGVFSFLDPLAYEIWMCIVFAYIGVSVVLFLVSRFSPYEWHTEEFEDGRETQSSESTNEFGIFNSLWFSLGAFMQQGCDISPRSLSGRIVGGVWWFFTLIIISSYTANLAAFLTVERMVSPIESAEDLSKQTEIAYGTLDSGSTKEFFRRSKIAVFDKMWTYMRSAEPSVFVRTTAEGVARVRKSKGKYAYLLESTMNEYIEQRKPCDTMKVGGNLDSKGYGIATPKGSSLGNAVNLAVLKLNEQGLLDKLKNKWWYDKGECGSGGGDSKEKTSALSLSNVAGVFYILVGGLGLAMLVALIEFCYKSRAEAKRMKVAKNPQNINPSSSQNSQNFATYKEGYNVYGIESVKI
Chain of Glutamate receptor 2 (P42262 whole entry, canonical isoform): as the sequence (P19491 whole entry, canonical isoform) above, with T191M, A291T, G764R, P852A counted along it
Chain of Cytochrome P450 2D6 (P10635 whole entry): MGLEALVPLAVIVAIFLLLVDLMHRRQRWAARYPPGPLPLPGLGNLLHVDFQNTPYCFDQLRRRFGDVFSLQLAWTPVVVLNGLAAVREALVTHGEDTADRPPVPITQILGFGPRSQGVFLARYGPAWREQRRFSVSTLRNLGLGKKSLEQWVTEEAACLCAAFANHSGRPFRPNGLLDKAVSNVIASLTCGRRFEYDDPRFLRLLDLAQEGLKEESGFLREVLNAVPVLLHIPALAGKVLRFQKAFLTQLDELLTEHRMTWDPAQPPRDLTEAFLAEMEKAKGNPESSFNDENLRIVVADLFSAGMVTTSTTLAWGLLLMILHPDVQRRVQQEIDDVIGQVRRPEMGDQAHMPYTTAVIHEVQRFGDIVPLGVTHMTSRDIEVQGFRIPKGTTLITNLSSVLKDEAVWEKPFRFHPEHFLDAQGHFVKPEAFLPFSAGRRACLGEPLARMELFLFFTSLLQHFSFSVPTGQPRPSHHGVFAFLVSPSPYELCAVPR
Chain of Voltage-gated inwardly rectifying potassium channel KCNH2 (Q12809 whole entry): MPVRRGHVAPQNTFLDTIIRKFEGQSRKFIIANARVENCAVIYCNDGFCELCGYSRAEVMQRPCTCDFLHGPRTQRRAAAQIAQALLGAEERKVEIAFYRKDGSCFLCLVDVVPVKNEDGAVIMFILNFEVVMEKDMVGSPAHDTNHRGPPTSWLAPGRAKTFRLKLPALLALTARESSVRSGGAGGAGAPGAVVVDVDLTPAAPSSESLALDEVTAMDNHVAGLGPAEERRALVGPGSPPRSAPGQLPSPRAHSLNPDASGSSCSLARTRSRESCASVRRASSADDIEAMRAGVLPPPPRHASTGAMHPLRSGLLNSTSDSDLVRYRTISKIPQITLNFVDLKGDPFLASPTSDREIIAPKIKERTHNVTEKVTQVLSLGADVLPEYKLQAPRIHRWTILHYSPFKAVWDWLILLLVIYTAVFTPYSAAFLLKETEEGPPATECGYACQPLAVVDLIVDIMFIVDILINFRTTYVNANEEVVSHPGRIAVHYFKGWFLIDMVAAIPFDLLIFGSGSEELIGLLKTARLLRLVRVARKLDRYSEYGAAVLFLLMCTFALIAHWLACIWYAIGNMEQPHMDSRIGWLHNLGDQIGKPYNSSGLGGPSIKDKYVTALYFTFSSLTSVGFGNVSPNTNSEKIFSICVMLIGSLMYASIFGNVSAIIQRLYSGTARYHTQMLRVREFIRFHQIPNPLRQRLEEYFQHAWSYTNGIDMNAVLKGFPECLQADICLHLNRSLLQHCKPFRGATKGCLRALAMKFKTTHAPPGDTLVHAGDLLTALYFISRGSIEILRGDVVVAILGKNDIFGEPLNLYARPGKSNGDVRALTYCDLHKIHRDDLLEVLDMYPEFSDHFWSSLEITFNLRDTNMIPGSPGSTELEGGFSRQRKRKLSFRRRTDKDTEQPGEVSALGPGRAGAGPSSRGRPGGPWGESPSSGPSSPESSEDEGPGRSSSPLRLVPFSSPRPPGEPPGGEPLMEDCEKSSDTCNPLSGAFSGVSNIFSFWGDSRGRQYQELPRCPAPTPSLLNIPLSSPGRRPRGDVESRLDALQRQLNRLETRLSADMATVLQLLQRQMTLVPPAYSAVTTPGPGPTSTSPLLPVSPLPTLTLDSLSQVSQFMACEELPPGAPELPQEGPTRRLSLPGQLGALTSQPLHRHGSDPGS

clearance [1]: 40 mL/min/kg | Activity [2]: 62% | Drug uptake [3]: 19 ng/g | Cmax [4]: 228 ng/mL | half-life [5]: 30 min | Activity [6]: 600% | clearance [7]: 32 mL/min/kg | bioavailability [8]: 54% | AUC(0-t) [10]: 472 ng·h/mL | half-life [11]: 78 min | QH [12]: 77% | solubility kinetic [13]: 133 µg/mL (≈ 366 µM) | Vd [15]: 3.4 L/kg | QH [16]: 86% | Tmax [18]: 30 min | Drug uptake [19]: 542 ng/g | Kp [21]: 1.5 | QH [22]: 100% | CL/F [23]: 12 mL/min/kg | IC50 [24]: 6 µM | CL [25]: > 50 mL/min/g | Activity [26]: 37%
Compound: O=C(c1ccc(-n2nc(C(F)(F)F)c3c2CCCC3)cc1)N1CCCC1
Activity [9]: Active | Activity [14]: Active | inhibition (INH) [17]: Not Active | Activity [20]: Active

From ChEMBL document CHEMBL1649062, “Integration of lead optimization with crystallography for a membrane-bound ion channel target: discovery of a new class of AMPA receptor positive allosteric modulators” (J Med Chem, 2011)
